According to ChEMBL document CHEMBL3877298, “Discovery of benzimidazole derivatives as modulators of mitochondrial function: A potential treatment for Alzheimer's disease” (Eur J Med Chem, 2017):

Experiments:
[1] = biological target: Translocator protein (Homo sapiens, UniProt P30536); test: Inhibition of TSPO (unknown origin)
How it was run: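 Membranes from male Sprague-Dawley rat cerebral cortex were homogenised and washed in Tris-HCl (30 mM, pH 7.4), then washed in Tris-citrate (50 mM, pH 7.1). Bound and free ligand were separated by filtration through GF/C filters and counted by scintillation. Percent displacement gave the IC50, and Ki was calculated as IC50/(1+[L]/Kd).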

[2] = biological target: Voltage-gated inwardly rectifying potassium channel KCNH2 (Homo sapiens, UniProt Q12809); test: Inhibition of human ERG expressed in CHOK1 cells by automated patch clamp method; type: cell-based, CHO-K1
[3] = biological target: CYP2D6 (Homo sapiens, UniProt P10635); test: Inhibition of recombinant human CYP2D6 expressed in baculosomes coexpressing rabbit NADPH-P450 reudctase assessed as residual activity at 10 uM preincubated for 5 mins followed by substrate and NADP+ addition measured after 20 mins by fluorescence assay relative to control; type: ADME; details: read-out: Activity
How it was run: (§1)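 Vivid CYP450 kit: recombinant human CYP isozyme in Baculosomes with rabbit NADPH-P450 reductase, plus regeneration system (3.3 mM glucose-6-phosphate, 0.3 U/mL G6PDH in 100 mM potassium phosphate, pH 8.0). Mixture preincubated with sample for 5 min at 37 °C. Vivid substrate and 0.1 mM NADP+ were then added, and remaining activity read by fluorescence after 20 min.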

[4] = biological target: CYP2C19 (Homo sapiens, UniProt P33261); test: Inhibition of recombinant human CYP2C19 expressed in baculosomes coexpressing rabbit NADPH-P450 reudctase assessed as residual activity at 10 uM preincubated for 5 mins followed by substrate and NADP+ addition measured after 20 mins by fluorescence assay relative to control; type: ADME; details: read-out: Activity; how it was run: as §1
[5] = biological target: Translocator protein (Mus musculus) (UniProt P50637); test: Inhibition of TSPO in mouse HT22 cells assessed as inhibition of amyloid beta (1 to 42)-induced toxicity at 5 uM after 24 hrs by MTT assay relative to control; type: cell-based; details: HT-22
How it was run: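 HT22 cells at 5000 per well were treated with compound (5 µM), with or without Aβ1-42 (5 µM), for 24 h at 37 °C. MTT was added for 2 h, then solubilising solution (10% Triton X-100 in isopropanol with 0.1 M HCl) for 2 h more. Absorbance read at 560 nm; % inhibition normalised to vehicle, and viability taken from compound-only wells.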

[6] = biological target: CYP3A4 (Homo sapiens, UniProt P08684); test: Inhibition of recombinant human CYP3A4 expressed in baculosomes coexpressing rabbit NADPH-P450 reudctase assessed as residual activity at 10 uM preincubated for 5 mins followed by substrate and NADP+ addition measured after 20 mins by fluorescence assay relative to control; type: ADME; details: read-out: Activity; how it was run: as §1
[7] = biological target: Translocator protein (Mus musculus) (UniProt P50637); test: (§2) Inhibition of TSPO in mouse HT22 cells assessed as protection against amyloid beta (1 to 42)-induced mitochondrial membrane potential loss by measuring recovery of ATP production at 5 uM preincubated for 10 mins followed by amyloid beta (1 to 42) addition measured after 7 hrs by luciferase reporter gene assay relative to control; type: cell-based; parameters: scale not given: the % may be the effect or the level left; details: HT-22
How it was run: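 HT22 cells at 7000 per well were given compound (5 µM) for 10 min at 37 °C, then Aβ1-42 (5 µM) or DMSO vehicle, and incubated 7 h. Cells were washed, lysed in 1% Triton X-100, and protein-equalised by BCA. ATP was measured by luciferin/luciferase luminescence and normalised to vehicle.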

[8] = biological target: Translocator protein (Mus musculus) (UniProt P50637); test: Inhibition of TSPO in mouse HT22 cells assessed as inhibition of amyloid beta (1 to 42)-induced ROS generation at 5 uM after 6 hrs by DCFDA staining based fluorescence assay relative to control; type: cell-based; details: HT-22
[9] = biological target: T1, CYP1A2 (Homo sapiens, UniProt P05177); test: Inhibition of recombinant human CYP1A2 expressed in baculosomes coexpressing rabbit NADPH-P450 reudctase assessed as residual activity at 10 uM preincubated for 5 mins followed by substrate and NADP+ addition measured after 20 mins by fluorescence assay relative to control; type: ADME; details: read-out: Activity; how it was run: as §1
T1 sequence (P05177 whole entry): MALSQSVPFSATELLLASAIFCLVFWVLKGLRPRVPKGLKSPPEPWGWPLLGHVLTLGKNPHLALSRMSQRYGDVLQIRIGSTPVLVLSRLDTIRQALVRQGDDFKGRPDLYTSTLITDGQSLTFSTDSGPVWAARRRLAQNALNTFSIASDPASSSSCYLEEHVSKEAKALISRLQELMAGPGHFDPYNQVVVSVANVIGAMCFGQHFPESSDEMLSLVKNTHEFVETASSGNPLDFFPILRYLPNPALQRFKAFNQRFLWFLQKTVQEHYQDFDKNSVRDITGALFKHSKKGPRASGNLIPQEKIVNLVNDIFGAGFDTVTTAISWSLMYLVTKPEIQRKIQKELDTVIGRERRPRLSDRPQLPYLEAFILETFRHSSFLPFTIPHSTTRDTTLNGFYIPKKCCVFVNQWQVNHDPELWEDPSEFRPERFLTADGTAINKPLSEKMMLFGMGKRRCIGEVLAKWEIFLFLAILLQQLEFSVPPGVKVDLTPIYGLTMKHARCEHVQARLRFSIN

[10] = biological target: CYP2C9 (Homo sapiens, UniProt P11712); test: Inhibition of recombinant human CYP2C9 expressed in baculosomes coexpressing rabbit NADPH-P450 reudctase assessed as residual activity at 10 uM preincubated for 5 mins followed by substrate and NADP+ addition measured after 20 mins by fluorescence assay relative to control; type: ADME; details: read-out: Activity; how it was run: as §1
[11] = Cytotoxicity against mouse HT22 cells assessed as cell viability at 5 uM after 24 hrs by MTT assay relative to control; type: toxicity, HT-22; details: read-out: Activity
How it was run: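 MTT was added for 2 h, then solubilising solution (10% Triton X-100 in isopropanol with 0.1 M HCl) for 2 h more. Absorbance read at 560 nm; % inhibition normalised to vehicle, and viability taken from compound-only wells.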

[12] = biological target: Translocator protein (Mus musculus) (UniProt P50637); test: as §2, with “mitochondrial membrane potential” for “ATP production”, “every 1 hr for 3” for “after 7”, “JC1 staining based fluorescence” for “luciferase reporter gene”; type: cell-based; parameters: scale not given: the % may be the effect or the level left; details: HT-22
How it was run: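 HT22 cells at 30,000 per well were loaded with 7.5 µM JC-1 in phenol red-free Opti-MEM for 1 h 15 min at 37 °C, then washed. Cells were treated with compound (5 µM) and Aβ1-42 (5 µM); vehicle wells received DMSO. Green (485/535) and red (560/595) fluorescence were read hourly for 3 h. Recovery was normalised between Aβ-damaged (0%) and normal (100%) ratio.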

[13] = tested on: Mus musculus; test: Cognition enhancing effect in ICR mouse model of acute Alzheimer's disease assessed as reversal of amyloid beta (1 to 42)-induced cognitive deficit by measuring spatial working memory at 30 mg/kg, ip daily for 6 days measured on day 7 by Y maze spontaneous alteration test relative to control; type: functional
How it was run: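 Male ICR mice (6 weeks, 30–33 g) received Aβ1-42 500 pmol ICV in 10% DMSO/PBS. Compound in 20% cyclodextrin was given at 30 mg/kg daily for 6 days (n = 7 per group). One day later, each mouse explored a three-arm Y-maze for 8 min, and the sequence of arm entries was used to calculate % spontaneous alternation.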

Chain of CYP3A4 (P08684 whole entry): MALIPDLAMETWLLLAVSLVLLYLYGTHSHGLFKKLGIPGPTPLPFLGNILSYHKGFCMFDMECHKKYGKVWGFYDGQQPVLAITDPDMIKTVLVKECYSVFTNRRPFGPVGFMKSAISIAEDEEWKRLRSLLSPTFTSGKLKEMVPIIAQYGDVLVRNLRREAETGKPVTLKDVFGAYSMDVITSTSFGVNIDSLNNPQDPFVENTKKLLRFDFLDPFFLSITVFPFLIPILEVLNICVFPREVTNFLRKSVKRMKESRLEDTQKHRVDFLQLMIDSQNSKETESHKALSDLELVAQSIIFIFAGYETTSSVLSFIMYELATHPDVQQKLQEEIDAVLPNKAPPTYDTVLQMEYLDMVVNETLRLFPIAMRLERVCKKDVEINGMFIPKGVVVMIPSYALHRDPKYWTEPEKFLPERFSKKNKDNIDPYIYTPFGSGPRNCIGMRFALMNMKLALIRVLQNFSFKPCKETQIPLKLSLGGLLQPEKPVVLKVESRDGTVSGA
Chain of CYP2C9 (P11712 whole entry): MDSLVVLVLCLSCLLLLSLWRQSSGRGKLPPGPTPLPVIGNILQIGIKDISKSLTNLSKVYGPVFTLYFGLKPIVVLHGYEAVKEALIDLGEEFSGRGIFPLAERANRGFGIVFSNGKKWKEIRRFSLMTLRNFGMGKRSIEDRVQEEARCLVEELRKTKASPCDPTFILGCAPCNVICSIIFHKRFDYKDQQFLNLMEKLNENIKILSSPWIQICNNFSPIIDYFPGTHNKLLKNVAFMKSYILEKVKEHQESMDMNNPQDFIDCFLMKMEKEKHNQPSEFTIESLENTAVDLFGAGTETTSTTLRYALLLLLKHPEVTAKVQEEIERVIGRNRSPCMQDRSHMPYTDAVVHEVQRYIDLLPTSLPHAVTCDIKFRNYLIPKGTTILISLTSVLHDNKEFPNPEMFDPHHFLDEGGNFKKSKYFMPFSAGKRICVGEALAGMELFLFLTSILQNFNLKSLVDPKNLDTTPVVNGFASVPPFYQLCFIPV
Chain of Translocator protein (Mus musculus) (P50637 whole entry, looked up): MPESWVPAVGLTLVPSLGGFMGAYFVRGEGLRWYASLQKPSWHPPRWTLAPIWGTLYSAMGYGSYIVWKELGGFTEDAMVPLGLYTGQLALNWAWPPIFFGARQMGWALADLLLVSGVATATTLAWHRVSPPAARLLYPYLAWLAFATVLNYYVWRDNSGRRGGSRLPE
Chain of CYP2C19 (P33261 whole entry): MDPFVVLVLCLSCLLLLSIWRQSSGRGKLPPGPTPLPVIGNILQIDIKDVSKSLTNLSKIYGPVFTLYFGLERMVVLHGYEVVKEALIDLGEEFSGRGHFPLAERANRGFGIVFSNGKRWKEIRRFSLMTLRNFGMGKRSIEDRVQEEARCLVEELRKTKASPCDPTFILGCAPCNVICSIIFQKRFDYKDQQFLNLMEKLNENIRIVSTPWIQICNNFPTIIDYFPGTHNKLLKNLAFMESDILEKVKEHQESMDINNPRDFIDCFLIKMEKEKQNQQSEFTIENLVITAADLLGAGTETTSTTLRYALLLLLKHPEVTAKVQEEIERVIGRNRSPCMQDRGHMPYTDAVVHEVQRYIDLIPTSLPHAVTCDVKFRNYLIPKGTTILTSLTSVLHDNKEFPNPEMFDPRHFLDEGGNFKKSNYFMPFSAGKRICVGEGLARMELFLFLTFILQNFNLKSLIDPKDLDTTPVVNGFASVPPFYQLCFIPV
Chain of CYP2D6 (P10635 whole entry): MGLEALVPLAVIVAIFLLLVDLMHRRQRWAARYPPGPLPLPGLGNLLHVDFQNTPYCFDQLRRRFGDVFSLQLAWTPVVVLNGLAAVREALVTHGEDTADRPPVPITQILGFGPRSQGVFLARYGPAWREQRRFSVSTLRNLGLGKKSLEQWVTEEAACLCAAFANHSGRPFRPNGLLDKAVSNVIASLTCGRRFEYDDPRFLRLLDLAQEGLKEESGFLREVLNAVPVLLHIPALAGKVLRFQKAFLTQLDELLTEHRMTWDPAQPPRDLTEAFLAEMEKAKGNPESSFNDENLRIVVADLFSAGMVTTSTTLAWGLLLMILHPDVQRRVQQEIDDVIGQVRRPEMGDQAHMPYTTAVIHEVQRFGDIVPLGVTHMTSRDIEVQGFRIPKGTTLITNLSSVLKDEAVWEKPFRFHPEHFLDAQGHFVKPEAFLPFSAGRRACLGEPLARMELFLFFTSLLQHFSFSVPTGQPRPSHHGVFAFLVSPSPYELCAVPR
Chain of Translocator protein (P30536 whole entry): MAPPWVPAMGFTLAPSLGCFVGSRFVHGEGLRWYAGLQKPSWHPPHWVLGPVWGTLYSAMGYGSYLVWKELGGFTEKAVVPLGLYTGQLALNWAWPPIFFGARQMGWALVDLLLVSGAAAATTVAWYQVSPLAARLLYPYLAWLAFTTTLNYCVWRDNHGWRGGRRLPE
Chain of Voltage-gated inwardly rectifying potassium channel KCNH2 (Q12809 whole entry): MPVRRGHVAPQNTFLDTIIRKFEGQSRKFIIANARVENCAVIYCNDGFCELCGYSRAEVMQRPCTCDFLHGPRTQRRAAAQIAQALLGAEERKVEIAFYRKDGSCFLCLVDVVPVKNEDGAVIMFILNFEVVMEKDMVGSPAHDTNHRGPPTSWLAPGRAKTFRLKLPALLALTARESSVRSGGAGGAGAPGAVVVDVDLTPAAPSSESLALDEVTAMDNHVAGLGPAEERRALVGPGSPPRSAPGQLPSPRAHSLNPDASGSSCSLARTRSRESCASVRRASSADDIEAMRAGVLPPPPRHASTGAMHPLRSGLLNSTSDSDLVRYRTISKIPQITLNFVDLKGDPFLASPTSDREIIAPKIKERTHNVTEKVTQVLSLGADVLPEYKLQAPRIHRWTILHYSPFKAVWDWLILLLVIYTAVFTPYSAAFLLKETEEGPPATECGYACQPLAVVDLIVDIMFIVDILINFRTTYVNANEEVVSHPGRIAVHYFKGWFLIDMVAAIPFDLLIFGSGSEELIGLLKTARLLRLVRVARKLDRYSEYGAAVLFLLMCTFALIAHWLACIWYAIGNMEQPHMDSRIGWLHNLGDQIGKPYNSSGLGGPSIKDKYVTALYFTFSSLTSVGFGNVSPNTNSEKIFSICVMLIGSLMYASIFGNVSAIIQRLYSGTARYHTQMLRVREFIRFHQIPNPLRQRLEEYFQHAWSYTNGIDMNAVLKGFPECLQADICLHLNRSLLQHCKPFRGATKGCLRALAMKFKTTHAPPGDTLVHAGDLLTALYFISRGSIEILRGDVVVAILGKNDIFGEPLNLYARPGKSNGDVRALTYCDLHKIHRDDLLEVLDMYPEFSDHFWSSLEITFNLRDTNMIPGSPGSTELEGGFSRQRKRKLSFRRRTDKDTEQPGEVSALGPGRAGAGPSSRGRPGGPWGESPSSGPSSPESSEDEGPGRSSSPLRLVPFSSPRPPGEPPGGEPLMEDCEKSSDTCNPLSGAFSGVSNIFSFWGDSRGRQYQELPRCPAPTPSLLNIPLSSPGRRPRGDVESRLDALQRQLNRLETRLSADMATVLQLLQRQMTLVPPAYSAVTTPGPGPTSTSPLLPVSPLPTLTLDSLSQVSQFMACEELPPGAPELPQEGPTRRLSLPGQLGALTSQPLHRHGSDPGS

| Compound | Ki [1] | IC50 [2] | activity at 20 min, 10 µM [3] | activity at 20 min, 10 µM [4] | inhibition [5] | activity at 20 min, 10 µM [6] | Activity [7] | inhibition [8] | activity at 20 min, 10 µM [9] | activity at 20 min, 10 µM [10] | viability at 24 h, 5 µM [11] | Activity [12] | Activity [13] | IC50 [1] |
| --- | --- | --- | --- | --- | --- | --- | --- | --- | --- | --- | --- | --- | --- | --- |
| CCCCN(CCCC)C(=O)Cc1c(-c2ccc(Cl)cc2)nc2c(Cl)cc(Cl)cn12 | 2.68 nM |  |  |  |  |  |  |  |  |  |  |  |  |  |
| CCN1CCCC1CNC(=O)c1ccc(Cn2c(Cc3c(Cl)cccc3Cl)nc3ccccc32)cc1 (stereo not drawn) |  | 1570 nM | 82.4% | 31.4% | 6% | 130% | 51% | 24% | 63% | 50.6% | 62 to 122% | 90% |  |  |
| CN(C)CCCNC(=O)c1ccc(Cn2c(Cc3c(Cl)cccc3Cl)nc3ccccc32)cc1 |  |  | 120% | 72.9% | 7% | 206% | 85% | 9% | 66.1% | 53.9% | 93 to 111% | 82% | 62% |  |
| NC(=O)CN1CCCC1=O |  |  |  |  | 29% |  | 127% | 129% |  |  | 88 to 132% | 60% | 32% |  |
| COc1ccc(OC)c(CN(C(C)=O)c2ccc(F)cc2Oc2ccccc2)c1 |  |  |  |  |  |  |  |  |  |  |  |  |  | 1.6 nM |
| O=C(NCCCN1CCCCC1)c1ccc(Cn2c(Cc3c(Cl)cccc3Cl)nc3ccccc32)cc1 |  |  | 25.5% | 67.3% | 3% | 176% | 64% | 27% | 68.4% | 61.1% | 86 to 118% | 90% |  |  |
| CC(=O)N(Cc1ccccc1OC(C)C)c1ccc(Cl)cc1Oc1ccccc1 |  |  |  |  |  |  |  |  |  |  |  |  |  | 0.92 nM |
| COc1ccc(OC)c(Cc2nc3ccccc3n2CC(=O)Nc2cc(C(C)(C)C)cc(C(C)(C)C)c2)c1 |  | 20 nM | 56.3% | 43.9% | 36% | 43.3% | 46% | 10% | 92.5% | 36.1% | 99 to 112% | 54% |  |  |
| Cc1ccc(C(C)C)cc1NC(=O)Cn1c(-c2cc(Cl)ccc2Cl)nc2ccc(Cl)cc21 |  |  | 82.2% | 11.9% | 0% | 15.4% | 69% | 107% | 56.3% | 29.6% | 86 to 106% | 87% |  |  |
| CCCCCCN(CCCCCC)C(=O)Cc1c(-c2ccc(F)cc2)[nH]c2ccccc12 | 3.25 nM |  |  |  |  |  |  |  |  |  |  |  |  |  |
